Active and inactive are the calls of the source. The rule behind the calls is not given here.
Tests used:
[1] = molecular target: T1, Human immunodeficiency virus type 1 reverse transcriptase (Human immunodeficiency virus 1, UniProt Q72547); test: Binding affinity to wild type HIV1 LAI reverse transcriptase assessed as ATP-mediated excision of zidovudine-monophosphate terminated DNA/DNA template/primer duplex chain at 100 uM by gel shift mobility assay
Outline: (§1)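 Native 4% PAGE in Tris-acetate pH 8.0 with 1 mM EDTA, 30 min at 100 V, room temperature. The shifted band was taken as a 1:1 RT-T/P complex to give Kd. Mean ± SD of three experiments.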

[2] = system: Human immunodeficiency virus 1; test: (§2) Selectivity ratio of Kd for excision of zidovudine-monophosphate from chain terminated DNA/DNA template/primer duplex in 200 nM HIV1 LAI reverse transcriptase M41L/L210W/T215Y mutant to Kd for excision of zidovudine-monophosphate from chain terminated DNA/DNA template/primer duplex in 200 nM wild type HIV1 LAI reverse transcriptase by gel shift mobility assay
[3] = molecular target: Human immunodeficiency virus type 1 reverse transcriptase (Human immunodeficiency virus 1, UniProt Q72547, K65R/L210W/M41L/T215Y); test: Binding affinity to HIV1 LAI reverse transcriptase M41L/L210W/T215Y/K65R mutant assessed as ATP-mediated excision of zidovudine-monophosphate terminated DNA/DNA template/primer duplex chain at 100 uM by gel shift mobility assay; outline: as §1
[4] = system: Human immunodeficiency virus 1; test: Binding affinity to HIV1 LAI reverse transcriptase M41L/L210W/T215Y/M184V/G333D mutant assessed as ATP-mediated excision of zidovudine-monophosphate from chain terminated RNA/DNA template/primer duplex
Outline: (§3)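 The AZT-MP-terminated ³²P-P20 primer was annealed to a 35-nt RNA template (T35). 200 nM active-site RT with 20 nM T/P in 50 mM Tris-HCl pH 8.0, 50 mM KCl. Started with 3.0 mM ATP and 10 mM MgCl₂. Timed aliquots were quenched and separated on denaturing urea-PAGE, then phosphorimaged.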

[5] = system: Human immunodeficiency virus type 1 reverse transcriptase (Human immunodeficiency virus 1), Q72547 [M184V]; test: Binding affinity to HIV1 LAI reverse transcriptase M184V mutant assessed as ATP-mediated excision of zidovudine-monophosphate from chain terminated RNA/DNA template/primer duplex at 100 uM; outline: as §3
[6] = molecular target: T2, Human immunodeficiency virus type 1 reverse transcriptase (Human immunodeficiency virus 1, UniProt Q72547, L210W/M41L/T215Y); test: Binding affinity to HIV1 LAI reverse transcriptase M41L/L210W/T215Y mutant assessed as ATP-mediated excision of zidovudine-monophosphate terminated DNA/DNA template/primer duplex chain at 100 uM by gel shift mobility assay; outline: as §1
[7] = system: Human immunodeficiency virus type 1 reverse transcriptase (Human immunodeficiency virus 1), Q72547 [M41L,L210W,T215Y,M184V]; test: Binding affinity to 200 nM HIV1 LAI reverse transcriptase M41L/L210W/T215Y/M184V mutant assessed as ATP-mediated excision of zidovudine-monophosphate from chain terminated DNA/DNA template/primer duplex at 100 uM
Outline: (§4)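 Primer P20 (5′-³²P) on DNA template T57 was chain-terminated with WT RT and 100 μM AZT-TP (30 min, 37°C), gel-purified and reannealed. 200 nM active-site RT with 20 nM terminated T/P in 50 mM Tris-HCl pH 8.0, 50 mM KCl. Started with 3.0 mM ATP, 10 mM MgCl₂, 1 μM TTP and 5 μM ddCTP. Timed aliquots were run on 7 M urea-16% PAGE and phosphorimaged.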

[8] = system: Human immunodeficiency virus type 1 reverse transcriptase (Human immunodeficiency virus 1), Q72547 [M41L,L210W,T215Y]; test: Binding affinity to 200 nM HIV1 LAI reverse transcriptase M41L/L210W/T215Y mutant assessed as ATP-mediated excision of zidovudine-monophosphate from chain terminated DNA/DNA template/primer duplex at 100 uM; outline: as §4
[9] = system: Human immunodeficiency virus type 1 reverse transcriptase (Human immunodeficiency virus 1), Q72547 [M41L,L210W,T215Y,M184V]; test: Binding affinity to HIV1 LAI reverse transcriptase M41L/L210W/T215Y/M184V mutant assessed as ATP-mediated excision of zidovudine-monophosphate from chain terminated RNA/DNA template/primer duplex; outline: as §3
[10] = system: Human immunodeficiency virus 1; test: as §2, with “zidovudine-monophosphate” for “zidovudine-monophosphate from chain”, “duplex chain” for “duplex”, “in” for “in 200 nM”, “M41L/L210W/T215Y/M184V” for “M41L/L210W/T215Y”
[11] = system: Human immunodeficiency virus type 1 reverse transcriptase (Human immunodeficiency virus 1), Q72547 [M184V]; test: Binding affinity to 200 nM HIV1 LAI reverse transcriptase M184V mutant assessed as ATP-mediated excision of zidovudine-monophosphate from chain terminated DNA/DNA template/primer duplex at 100 uM; outline: as §4
[12] = molecular target: Human immunodeficiency virus type 1 reverse transcriptase (Human immunodeficiency virus 1) (UniProt Q72547); test: Binding affinity to wild type HIV1 LAI reverse transcriptase assessed as ATP-mediated excision of zidovudine-monophosphate from chain terminated RNA/DNA template/primer duplex; outline: as §3
[13] = system: Human immunodeficiency virus 1; test: as §2, with “zidovudine-monophosphate” for “zidovudine-monophosphate from chain”, “duplex chain” for “duplex”, “in” for “in 200 nM”, “M41L/L210W/T215Y/M184V/G333D” for “M41L/L210W/T215Y”
[14] = molecular target: T3, Human immunodeficiency virus type 1 reverse transcriptase (Human immunodeficiency virus 1, UniProt Q72547, L210W/M184V/M41L/T215Y); test: Binding affinity to HIV1 LAI reverse transcriptase M41L/L210W/T215Y/M184V mutant assessed as ATP-mediated excision of zidovudine-monophosphate terminated DNA/DNA template/primer duplex chain at 100 uM by gel shift mobility assay; outline: as §1
[15] = system: Human immunodeficiency virus 1; test: as §2, with “zidovudine-monophosphate” for “zidovudine-monophosphate from chain”, “duplex chain” for “duplex”, “in” for “in 200 nM”
[16] = system: Human immunodeficiency virus 1; test: as §2, with “zidovudine-monophosphate” for “zidovudine-monophosphate from chain”, “duplex chain” for “duplex”, “in” for “in 200 nM”, “M41L/L210W/T215Y/K65R” for “M41L/L210W/T215Y”
[17] = molecular target: Human immunodeficiency virus type 1 reverse transcriptase (Human immunodeficiency virus 1) (UniProt Q72547); test: Binding affinity to 200 nM wild type HIV1 LAI reverse transcriptase assessed as ATP-mediated excision of zidovudine-monophosphate from chain terminated DNA/DNA template/primer duplex at 100 uM; outline: as §4
[18] = system: Human immunodeficiency virus 1; test: as §2, with “zidovudine-monophosphate” for “zidovudine-monophosphate from chain”, “duplex chain” for “duplex”, “in” for “in 200 nM”, “M184V” for “M41L/L210W/T215Y”
[19] = Binding affinity to HIV1 LAI reverse transcriptase M41L/L210W/T215Y/M184V/G333D mutant assessed as ATP-mediated excision of zidovudine-monophosphate terminated DNA/DNA template/primer duplex chain at 100 uM by gel shift mobility assay; parameters: species or system Human immunodeficiency virus 1; outline: as §1
[20] = system: Human immunodeficiency virus type 1 reverse transcriptase (Human immunodeficiency virus 1), Q72547 [M41L,L210W,T215Y]; test: Binding affinity to HIV1 LAI reverse transcriptase M41L/L210W/T215Y mutant assessed as ATP-mediated excision of zidovudine-monophosphate from chain terminated RNA/DNA template/primer duplex; outline: as §3
[21] = molecular target: T4, Human immunodeficiency virus type 1 reverse transcriptase (Human immunodeficiency virus 1, UniProt Q72547, M184V); test: Binding affinity to HIV1 LAI reverse transcriptase M184V mutant assessed as ATP-mediated excision of zidovudine-monophosphate terminated DNA/DNA template/primer duplex chain at 100 uM by gel shift mobility assay; outline: as §1
[22] = system: Human immunodeficiency virus 1; test: Binding affinity to 200 nM HIV1 LAI reverse transcriptase M41L/L210W/T215Y/M184V/G333D mutant assessed as ATP-mediated excision of zidovudine-monophosphate from chain terminated DNA/DNA template/primer duplex at 100 uM; outline: as §4
[23] = system: Human immunodeficiency virus 1; test: as §2, with “in” for “in 200 nM”, “M41L/L210W/T215Y/K65R/G333D” for “M41L/L210W/T215Y”
[24] = system: Human immunodeficiency virus 1; test: as §2, with “200 nM HIV1 LAI” for “200 nM wild type HIV1 LAI”, “reverse transcriptase M184V mutant by gel” for “reverse transcriptase by gel”
[25] = Binding affinity to HIV1 LAI reverse transcriptase M41L/L210W/T215Y/K65R/G333D mutant assessed as ATP-mediated excision of zidovudine-monophosphate terminated DNA/DNA template/primer duplex chain at 100 uM by gel shift mobility assay; parameters: species or system Human immunodeficiency virus 1; outline: as §1
[26] = Binding affinity to HIV1 LAI reverse transcriptase M41L/L210W/T215Y/M184V/G333D mutant; parameters: species or system Human immunodeficiency virus 1
[27] = molecular target: T1, Human immunodeficiency virus type 1 reverse transcriptase; test: Binding affinity to wild type HIV1 LAI reverse transcriptase
Outline: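 Bacterially expressed, purified RT, corrected for active-site concentration, preincubated at 400 nM with 40 nM 5′-³²P-labelled 20-nt DNA primer annealed to a 57-nt DNA template in 50 mM Tris-HCl pH 7.5, 50 mM KCl. It was then rapid-quench mixed 1:1 with nucleotide in the same buffer plus 20 mM MgCl₂. EDTA quench at 10 ms–30 min; urea-PAGE. k_obs fitted single-exponential; K_d from hyperbolic k_obs-versus-concentration fit.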

[28] = molecular target: T4, Human immunodeficiency virus type 1 reverse transcriptase; test: Binding affinity to HIV1 LAI reverse transcriptase M184V mutant
[29] = molecular target: T2, Human immunodeficiency virus type 1 reverse transcriptase; test: Binding affinity to HIV1 LAI reverse transcriptase M41L/L210W/T215Y mutant
[30] = molecular target: T3, Human immunodeficiency virus type 1 reverse transcriptase; test: Binding affinity to HIV1 LAI reverse transcriptase M41L/L210W/T215Y/M184V mutant
[31] = system: Human immunodeficiency virus 1; test: Ratio of Kpol to Kd for HIV1 LAI reverse transcriptase M41L/L210W/T215Y/M184V/G333D mutant
Outline: (§5)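 Pre-steady-state rapid quench: 400 nM active-site RT and 40 nM ³²P-P20/T57 DNA T/P were preincubated in 50 mM Tris-HCl pH 7.5, 50 mM KCl, then mixed with nucleotide in the same buffer containing 20 mM MgCl₂. Quenched with 0.3 M EDTA from 10 ms to 30 min, run on urea-PAGE. kobs came from single-exponential fits; kpol and Kd came from a hyperbolic fit versus nucleotide concentration.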

[32] = system: Human immunodeficiency virus type 1 reverse transcriptase (Human immunodeficiency virus 1), Q72547 [M41L,L210W,T215Y]; test: Ratio of Kpol to Kd for HIV1 LAI reverse transcriptase M41L/L210W/T215Y mutant; outline: as §5
[33] = system: Human immunodeficiency virus type 1 reverse transcriptase (Human immunodeficiency virus 1), Q72547 [M184V]; test: Ratio of Kpol to Kd for HIV1 LAI reverse transcriptase M184V mutant; outline: as §5
[34] = system: Human immunodeficiency virus type 1 reverse transcriptase (Human immunodeficiency virus 1), Q72547 [M41L,L210W,T215Y,M184V]; test: Ratio of Kpol to Kd for HIV1 LAI reverse transcriptase M41L/L210W/T215Y/M184V mutant; outline: as §5
[35] = molecular target: Human immunodeficiency virus type 1 reverse transcriptase (Human immunodeficiency virus 1) (UniProt Q72547); test: Ratio of Kpol to Kd for wild type HIV1 LAI reverse transcriptase; outline: as §5

SMILES: Cc1cn([C@H]2C[C@H](N=[N+]=[N-])[C@@H](COP(=O)(O)O)O2)c(=O)[nH]c1=O [AZIDOTHYMIDINE MONOPHOSPHATE]
- Kd [1]: 19.8 nM
- fold change (FC) [2]: 4
- Kd [3]: 20.5 nM
- Activity [4]: Active
- Activity [5]: inactive
- Kd [6]: 18.8 nM
- Activity [7]: Active
- Activity [8]: Active
- Activity [9]: Active
- Ratio [10]: 5
- Activity [11]: Active
- Activity [12]: inactive
- Ratio [13]: 2.3
- Kd [14]: 98.4 nM
- Ratio [15]: 1
- Ratio [16]: 1
- Activity [17]: Active
- Ratio [18]: 3.8
- Kd [19]: 46.2 nM
- Activity [20]: Active
- Kd [21]: 76.9 nM
- Activity [22]: Active
- Ratio [23]: 1.1
- fold change (FC) [24]: 4
- Kd [25]: 22.3 nM

SMILES: Cc1cn([C@H]2C[C@H](O)[C@@H](COP(=O)(O)OP(=O)(O)OP(=O)(O)O)O2)c(=O)[nH]c1=O [DEOXYTHYMIDINE_TRIPHOSPHATE]
- Kd [26]: 2900 nM
- Kd [27]: 2080 nM
- Kd [28]: 2850 nM
- Kd [29]: 1200 nM
- Kd [30]: 2650 nM

SMILES: Nc1ccn([C@H]2C[C@H](O)[C@@H](COP(=O)(O)OP(=O)(O)OP(=O)(O)O)O2)c(=O)n1 [DEOXYCYTIDINE TRIPHOSPHATE]
- Kd [26]: 2510 nM
- Kd [27]: 1140 nM
- Ratio [31]: 0.58
- Kd [28]: 2490 nM
- Ratio [32]: 1.06
- Ratio [33]: 0.53
- Ratio [34]: 0.44
- Kd [29]: 1230 nM
- Ratio [35]: 1.07
- Kd [30]: 2990 nM

Reference: ChEMBL document CHEMBL1153554, “Mechanisms by which the G333D mutation in human immunodeficiency virus type 1 Reverse transcriptase facilitates dual resistance to zidovudine and lamivudine” (Antimicrob Agents Chemother, 2008)
